Calls of active or inactive are those of the source. The rule behind the calls is not given here.

The test system of assay [1] is MCF7. Put plainly: Antiestrogenic activity in human MCF7 cells assessed as inhibition of E2-enhanced cell proliferation at 0.1 to 100 uM after 96 hrs by alamar blue assay. Type of assay: functional. The essentials:
(§1)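 Cells seeded at 1 × 10^4 per well in phenol red-free RPMI with 5% DCC-treated FBS. E2 was added from a 20 nM solution to give 100 pM and preincubated 1 h at 37 °C, 5% CO2. Compounds were then added at 0.1, 1, 10 and 100 µM for 96 h, with serially diluted tamoxifen as positive control. Antagonism was judged from cell populations. iEqE values were obtained by linear regression over four concentrations.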
Background: Alamar Blue is a resazurin reagent that responds to reducing activity.

In assay [2] the test system is MCF7. The assay can be described thus: Stimulation of human MCF7 cell proliferation up to 100 uM after 96 hrs by alamar blue assay relative to estradiol. Type of assay: functional, cell-based. The essentials:
(§2)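 Compounds were given alone at 0.1, 1, 10 and 100 µM, and stimulation of proliferation was compared with estradiol at 1–100 pM. Cell proliferation assay as in an earlier report.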

Assay [3] deals with MCF7. The assay can be described thus: Antiestrogenic activity in human MCF7 cells assessed as drug level causing inhibition of 100 pM E2-enhanced cell proliferation to level equivalent to 50 pM E2 after 96 hrs by alamar blue assay. Type of assay: functional. The essentials:
as §1

The test system of assay [4] is T47D. Put plainly: Antiestrogenic activity in human T47D cells assessed as drug level causing inhibition of 100 pM E2-enhanced cell proliferation to level equivalent to 10 pM E2 after 96 hrs by alamar blue assay. Type of assay: functional. The procedure, abridged:
as §1

Assay [5] has as its system T47D. Put plainly: Antiestrogenic activity in human T47D cells assessed as drug level causing inhibition of 100 pM E2-enhanced cell proliferation to level equivalent to 50 pM E2 after 96 hrs by alamar blue assay. Format: functional. The procedure, abridged:
as §1

For assay [6], the system named is T47D. The assay can be described thus: Antiestrogenic activity in human T47D cells assessed as drug level causing inhibition of 100 pM E2-enhanced cell proliferation to level equivalent to 1 pM E2 after 96 hrs by alamar blue assay. Type of assay: functional. The essentials: as §1
In assay [7] the test system is T47D. Put plainly: Stimulation of human T47D cell proliferation up to 100 uM after 96 hrs by alamar blue assay relative to estradiol. Type of assay: functional, cell-based. The procedure, abridged: as §2
For assay [8], the system named is MCF7. The assay can be described thus: Antiestrogenic activity in human MCF7 cells assessed as drug level causing inhibition of 100 pM E2-enhanced cell proliferation to level equivalent to 1 pM E2 after 96 hrs by alamar blue assay. Type of assay: functional. The essentials: as §1
Assay [9] deals with MCF7. Put plainly: Antiestrogenic activity in human MCF7 cells assessed as drug level causing inhibition of 100 pM E2-enhanced cell proliferation to level equivalent to 10 pM E2 after 96 hrs by alamar blue assay. Type of assay: functional. The essentials: as §1
Assay [10] deals with T47D. The assay can be described thus: Antiestrogenic activity in human T47D cells assessed as inhibition of E2-enhanced cell proliferation at 0.1 to 100 uM after 96 hrs by alamar blue assay. Format: functional. The procedure, abridged:
as §1

For the molecule `COc1cc([C@H]2OC[C@H]3[C@@H]2CO[C@@H]3c2cc(OC)c(O[C@@H]3O[C@H](CO)[C@@H](O)[C@H](O)[C@H]3O)c(OC)c2)ccc1O`, the “inhibition (INH)” value in assay [1] is recorded as more than 90%. In addition, the outcome in assay [2] and in [7] was inactive. Moreover, the Activity in assay [3] was less than 0.1 µM; in assay [4], 2 µM; in assay [5], less than 0.1 µM; in assay [6] it was more than 100 µM; in [8] it was more than 100 µM; in assay [9], less than 0.1 µM.
Regarding `Nc1ncnc2c1ncn2[C@@H]1O[C@H](CO)[C@@H](O)[C@H]1O` [ADENOSINE], the “inhibition (INH)” value in assay [1] is given as more than 90%. Besides, the result in assay [2] and in assay [7] was inactive. For the same molecule, the Activity is less than 0.1 µM in assay [3]; 69 µM in assay [4]; 2 µM in assay [5]; more than 100 µM in assay [6]; more than 100 µM in assay [8]; less than 0.1 µM in assay [9].
As to `COc1cc(/C=C/C(=O)O[C@H]2C[C@@H]3C(C(=O)O)=CO[C@@H](O[C@@H]4O[C@H](CO)[C@@H](O)[C@H](O)[C@H]4O)[C@@H]3[C@@H]2C)ccc1O` [KHAINAOSIDE B], the “inhibition (INH)” value in assay [1] and in [10] was more than 90% in each case. Also, the outcome in assay [2] and in assay [7] was inactive. Further, the Activity is less than 0.1 µM in assay [3]; less than 0.1 µM in assay [4]; less than 0.1 µM in assay [5]; more than 100 µM in [6]; more than 100 µM in assay [8]; less than 0.1 µM in assay [9].
As to `O=c1cc(-c2ccc(O)cc2)oc2cc(O[C@@H]3O[C@H](CO)[C@@H](O)[C@H](O)[C@H]3O)cc(O)c12` [APIGETRIN], the “inhibition (INH)” value in [1] is more than 90%. Also, the result in assay [2] and in assay [7] was inactive. For the same molecule, the Activity was less than 0.1 µM in assay [3]; less than 0.1 µM in assay [4]; less than 0.1 µM in assay [5]; 2 µM in [6]; more than 100 µM in assay [8]; less than 0.1 µM in assay [9].
In the case of `COc1cc(O[C@@H]2O[C@H](CO)[C@@H](O)[C@H](O)[C@H]2O)cc(OC)c1O` [KOABURASIDE], in assay [1], the “inhibition (INH)” value is reported as more than 90%. Besides, the outcome in assay [2] and in assay [7] was inactive. Also, the Activity is less than 0.1 µM in assay [3]; 37 µM in assay [4]; 2 µM in assay [5]; 70 µM in assay [6]; more than 100 µM in [8]; less than 0.1 µM in assay [9].
In the case of `COc1cc(O)ccc1O[C@@H]1O[C@H](CO[C@@H]2OC[C@@H](O)[C@H](O)[C@H]2O)[C@@H](O)[C@H](O)[C@H]1O` [CAPPAROSIDE A], in [10], the “inhibition (INH)” value is more than 50%. Moreover, the result in assay [2] and in assay [7] was inactive. Further, the Activity was less than 0.1 µM in assay [3]; more than 100 µM in assay [4]; less than 0.1 µM in assay [5]; more than 100 µM in assay [6]; more than 100 µM in assay [8]; 0.3 µM in [9].
Regarding `CCCc1ccc(O[C@@H]2O[C@H](CO)[C@@H](O)[C@H](O)[C@H]2O)c(OC)c1`, the “inhibition (INH)” value in assay [10] was more than 50%. The outcome in assay [2] and in assay [7] was inactive. Besides, the Activity in assay [3] was less than 0.1 µM; in assay [4], more than 100 µM; in assay [5], less than 0.1 µM; in [6], more than 100 µM; in assay [8], 0.4 µM; in assay [9], less than 0.1 µM.
For `COc1cc([C@H]2OC[C@H]3[C@@H]2CO[C@@H]3c2ccc(O[C@@H]3O[C@H](CO)[C@@H](O)[C@H](O)[C@H]3O)c(OC)c2)ccc1O`, the “inhibition (INH)” value in [10] is more than 90%. Further, the result in assay [2] and in assay [7] was inactive. For the same molecule, the Activity in [3] was less than 0.1 µM; in assay [4], less than 0.1 µM; in assay [5], less than 0.1 µM; in assay [6] it was more than 100 µM; in assay [8], less than 0.1 µM; in [9], less than 0.1 µM.
`COc1cc([C@H]2OC[C@H]3[C@@H]2CO[C@@H]3c2cc(OC)c(O)c(OC)c2)ccc1O[C@@H]1O[C@H](CO)[C@@H](O)[C@H](O)[C@H]1O` [ISOEUCOMMIN A]: the “inhibition (INH)” value in assay [10] was more than 90%. Moreover, the result in [2] and in assay [7] was inactive. Also, the Activity in assay [3] is less than 0.1 µM; in assay [4], less than 0.1 µM; in [5] it was less than 0.1 µM; in [6], more than 100 µM; in [8] it was less than 0.1 µM; in assay [9] it was less than 0.1 µM.

These data come from ChEMBL document CHEMBL1154802, “Antiestrogenic constituents of the Thai medicinal plants Capparis flavicans and Vitex glabrata” (2009).
